{"data": "Measurements from different studies", "read-out": "cell growth or viability", "note": "Protocols differ between the studies behind these lines."}
{"SMILES": "O=C(N[C@@H](Cc1ccccc1)C(=O)c1ncc(-c2ccccc2)s1)[C@H](Cc1ccccc1)NC(=O)N1CCOCC1", "cell line": "MRC-5 SV2", "CC50": "> 64 µM"}
{"SMILES": "COC(=O)c1c(C)ncn1CC(c1c[nH]c2ccccc12)c1c[nH]c2ccccc12", "cell line": "HaCaT", "assay": "MTS", "conditions": "24 h", "CC50": "> 20 µM"}
{"SMILES": "N=C(N)c1ccc(/N=N/Nc2ccc(C(=N)N)cc2)cc1", "cell line": "MRC-5 SV2", "assay": "resazurin", "conditions": "72 h", "CC50": "> 64 µM"}
{"SMILES": "O=C(N[C@@H](Cc1ccccc1)C(=O)c1ncc(-c2ccccc2)o1)[C@H](Cc1ccccc1)NC(=O)N1CCOCC1", "cell line": "MRC-5 SV2", "CC50": "> 64 µM"}
{"SMILES": "Cc1cn([C@H]2C[C@H](N=[N+]=[N-])[C@@H](CO)O2)c(=O)[nH]c1=O", "cell line": "CEM-GFP", "assay": "MTT", "conditions": "48 h", "CC50": "> 200 µg/mL"}
{"SMILES": "O=C(N[C@@H](Cc1ccccc1)C(=O)c1cn(COCc2ccccc2)nn1)[C@H](Cc1ccccc1)NC(=O)N1CCOCC1", "cell line": "MRC-5 SV2", "CC50": "> 64 µM"}
{"SMILES": "CCOC(=O)c1cn(CC(c2cn(C)c3ccc(C)cc23)c2cn(C)c3ccc(C)cc23)c(C)c1C(=O)OC", "cell line": "HaCaT", "assay": "MTS", "conditions": "24 h", "CC50": "> 20 µM"}
{"SMILES": "Cc1ncnc2c1c(SC(F)(F)F)cn2[C@@H]1O[C@H](CO)[C@@H](O)[C@H]1O", "cell line": "MRC-5 SV2", "assay": "resazurin", "conditions": "72 h", "CC50": "36.8 µM"}
{"SMILES": "CCCCCCCCCCCCCCCCOP(=O)([O-])OCC[N+](C)(C)C", "cell line": "HaCaT", "assay": "MTS", "conditions": "24 h", "CC50": "> 20 µM"}
{"SMILES": "Cc1ccc(C(=O)Nc2ccc(S(=O)(=O)O)c3cc(S(=O)(=O)O)cc(S(=O)(=O)O)c23)cc1NC(=O)c1cccc(NC(=O)Nc2cccc(C(=O)Nc3cc(C(=O)Nc4ccc(S(=O)(=O)O)c5cc(S(=O)(=O)O)cc(S(=O)(=O)O)c45)ccc3C)c2)c1", "cell line": "MRC-5 SV2", "assay": "resazurin", "conditions": "72 h", "CC50": "> 64 µM"}
{"SMILES": "C[C@@H]1O[C@@H](OC[C@H]2O[C@@H](Oc3c(-c4ccc(O)c(O)c4)oc4cc(O)cc(O)c4c3=O)[C@H](O)[C@@H](O)[C@@H]2O)[C@H](O)[C@H](O)[C@H]1O", "cell line": "CEM-GFP", "assay": "MTT", "conditions": "48 h", "CC50": "> 250 µg/mL"}
